Calls of active or inactive are those of the source. The rule behind the calls is not given here.
Key:
3T3-L1 [1] = test: Cell cycle arrest in mouse 3T3L1 cells assessed as accumulation at G1/S phase at 20 uM after 24 hrs in presence of beta-catenin/TCF complex inhibitor FH353 by propidium iodide-staining based flow cytometry; format: functional
Outline: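 3T3-L1 cells exposed to 20 µM with or without FH353 (10 µM) in differentiation medium for 16 and 24 hr. Cells fixed in ice-cold 70% ethanol, stained with PI (40 µg/ml, RNase A buffer, 30 min, room temperature) and analysed by flow cytometry; representative of three experiments.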

Syrian golden hamster [2] = test: Induction of reverse cholestrol transport in high fat diet-induced dyslipidemia Syrian Golden hamster model assessed as increase in ABCA1 mRNA expression in eWAT at 100 mg/kg, po administered for 1 week by qRT-PCR analysis; format: functional, organism-based; settings: Mesocricetus auratus
Homo sapiens = species on record: Homo sapiens; test: Anti-adipogenic activity in human differentiated MSC assessed as reduction in lipid accumulation at 5 to 20 uM after 20 mins by Oil Red O absorbance method; format: functional
Outline: (§1)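 C3H10T1/2 or human MSC differentiated with IBMX/insulin/dexamethasone media containing 5, 10 or 20 µM compound. Cells stained with Oil red O (0.36% in 60% isopropanol, 20 min), dye extracted with isopropanol, absorbance read at 492 nm. n=3, mean ± SD, Student t test against MDI group.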

3T3-L1 [3] = test: Induction of Wnt10a mRNA expression in mouse 3T3L1 cells at 20 uM by qRT-PCR analysis; format: functional, cell-based
Outline: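 3T3-L1 cells induced with MDI differentiation medium with or without 20 µM. RNA isolated with TRIzol and 500 ng reverse-transcribed to cDNA for real-time PCR. n=3 with triplicates, mean ± SD; one-way ANOVA with Bonferroni post-test.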

Mus musculus [4] = species on record: Mus musculus; test: Activation of Wnt3a/beta-catenin in mouse 3T3L1 cells assessed as increase in CREB mRNA expression at 20 uM by qRT-PCR analysis; format: cell-based
Outline: (§2)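 3T3-L1 cells differentiated with IBMX/dexamethasone/insulin media with or without 20 µM compound over the differentiation period. RNA extracted with TRIZOL, 500 ng reverse-transcribed to cDNA, then quantitative real-time PCR. Three independent experiments run in triplicate, mean ± SD, one-way ANOVA with Bonferroni posttest.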

Syrian golden hamster [5] = test: Induction of reverse cholestrol transport in high fat diet-induced dyslipidemia Syrian Golden hamster model assessed as increase in LXR1alpha mRNA expression in liver at 100 mg/kg, po administered for 1 week by qRT-PCR analysis; format: functional, organism-based; settings: Mesocricetus auratus
3T3-L1 [6] = test: Anti-adipogenic activity in mouse differentiated 3T3L1 cells assessed as inhibition of adipogenesis at 20 uM after 20 mins by Oil Red O staining based assay; format: functional
Outline: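 3T3-L1 preadipocytes given 20 µM compound with differentiation media. Oil red O stain (20 min) extracted, absorbance at 492 nm measured against MDI+ control, n=3, mean ± SD, Student t test.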

Syrian golden hamster [7] = test: Induction of reverse cholestrol transport in high fat diet-induced dyslipidemia Syrian Golden hamster model assessed as increase in ABCG5 mRNA expression in eWAT at 100 mg/kg, po administered for 1 week by qRT-PCR analysis; format: functional, organism-based; settings: Mesocricetus auratus
Mus musculus [8] = species on record: Mus musculus; test: Activation of Wnt3a/beta-catenin in mouse 3T3L1 cells assessed as down-regulation of CDK6 expression at 20 uM after 16 to 24 hrs in presence of FH353 by Western blot analysis; format: cell-based
Outline: (§3)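 Confluent 3T3-L1 cells given differentiation media (IBMX/insulin/dexamethasone) with 20 µM compound, with or without the β-catenin/TCF inhibitor FH353 (10 µM). Proteins isolated at 16 and 24 h and Western blotted after SDS-PAGE and nitrocellulose transfer. Blocking in 5% milk/TBS-T, primary antibody overnight at 4 °C, chemiluminescent detection, β-actin control, three independent experiments.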

Mus musculus [9] = species on record: Mus musculus; test: Activation of Wnt3a/beta-catenin in mouse 3T3L1 cells assessed as down-regulation of cyclinD1 expression at 20 uM after 16 to 24 hrs in presence of FH353 by Western blot analysis; format: cell-based; outline: as §3
Syrian golden hamster [10] = test: Induction of reverse cholestrol transport in high fat diet-induced dyslipidemia Syrian Golden hamster model assessed as decrease in CYP7A1 mRNA expression in liver at 100 mg/kg, po administered for 1 week by qRT-PCR analysis; format: functional, organism-based; settings: Mesocricetus auratus
Syrian golden hamster [11] = test: Induction of reverse cholestrol transport in high fat diet-induced dyslipidemia Syrian Golden hamster model assessed as increase in LCAT mRNA expression in liver at 100 mg/kg, po administered for 1 week by qRT-PCR analysis; format: functional, organism-based; settings: Mesocricetus auratus
Mus musculus [12] = species on record: Mus musculus; test: Activation of Wnt3a/beta-catenin in mouse 3T3L1 cells assessed as increase in BMP2 mRNA expression at 20 uM by qRT-PCR analysis; format: cell-based; outline: as §2
Syrian golden hamster [13] = test: Anti-dyslipidemic activity in high fat diet-induced dyslipidemia Syrian Golden hamster model assessed as reduction in serum LDL levels at 100 mg/kg, po administered for 1 week followed by overnight fasting post last dose by clinical bio-analyzer analysis; format: functional, organism-based; settings: Mesocricetus auratus
Outline: (§4)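 Male Syrian golden hamsters (8–10 wk, 100–120 g), 4 per group, given 45% kcal HFD for 4 days, then 100 mg/kg p.o. in 0.5% NaCMC daily for one week alongside HFD. Blood taken from retro-orbital plexus after overnight fast. TG, HDL, LDL, ALT, AST measured on a clinical bio-analyzer and NEFA by kit. Mean ± SEM, one-way ANOVA with Bonferroni.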

3T3-L1 [14] = test: Anti-adipogenic activity in mouse 3T3L1 pre-adipocytes in differentiation media assessed as reduction in lipid accumulation at 20 uM after 20 mins in presence of beta-catenin/TCF complex inhibitor FH353 by Oil Red O absorbance method; format: functional, cell-based
Outline: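 3T3-L1 cells differentiated with 20 µM compound with or without FH353 (10 µM) in differentiation media. Oil red O extracted and absorbance read at 492 nm, n=3, mean ± SD, Student t test.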

Syrian golden hamster [15] = test: Anti-dyslipidemic activity in high fat diet-induced dyslipidemia Syrian Golden hamster model assessed as reduction in serum NEFA levels at 100 mg/kg, po administered for 1 week followed by overnight fasting post last dose; format: functional, organism-based; settings: Mesocricetus auratus; outline: as §4
C3H 10T1/2 = test: Anti-adipogenic activity in mouse differentiated C3H10T1/2 cells assessed as reduction in lipid accumulation at 5 to 20 uM after 20 mins by Oil Red O absorbance method; format: functional, cell-based; outline: as §1
Mus musculus [16] = species on record: Mus musculus; test: Activation of Wnt3a/beta-catenin in mouse 3T3L1 cells assessed as down-regulation of PPARgamma expression at 20 uM after 2 to 6 days in presence of FH353 by Western blot analysis; format: cell-based
Syrian golden hamster [17] = test: Induction of reverse cholestrol transport in high fat diet-induced dyslipidemia Syrian Golden hamster model assessed as increase in ApoA mRNA expression in liver at 100 mg/kg, po administered for 1 week by qRT-PCR analysis; format: functional, organism-based; settings: Mesocricetus auratus
Mus musculus [18] = species on record: Mus musculus; test: Activation of Wnt3a/beta-catenin in mouse 3T3L1 cells assessed as induction of TCF1 expression at 20 uM after 16 to 24 hrs in presence of beta-catenin/TCF complex inhibitor FH353 by Western blot analysis; format: cell-based; outline: as §3

SMILES: Cc1ccc(S(=O)(=O)N(Cc2cn(Cc3cccc(F)c3F)nn2)Cc2cn(S(=O)(=O)c3ccc(C)cc3)c3ccccc23)cc1
- Activity (3T3-L1 [1]): inactive
- Activity (Syrian golden hamster [2]): Active
- Activity (Homo sapiens): Active
- Activity (3T3-L1 [3]): inactive
- Activity (Mus musculus [4]): Active
- Activity (Syrian golden hamster [5]): Active
- inhibition at 20 µM (3T3-L1 [6]): 71.5%
- Activity (Syrian golden hamster [7]): Active
- Activity (Mus musculus [8]): inactive
- Activity (Mus musculus [9]): inactive
- Activity (Syrian golden hamster [10]): Active
- Activity (Syrian golden hamster [11]): Active
- Activity (Mus musculus [12]): Active
- Activity (Syrian golden hamster [13]): Active
- Activity (3T3-L1 [14]): inactive
- Activity (Syrian golden hamster [15]): Active
- Activity (C3H 10T1/2): Active
- Activity (Mus musculus [16]): inactive
- Activity (Syrian golden hamster [17]): Active
- Activity (Mus musculus [18]): inactive

From ChEMBL document CHEMBL4138193, “Novel indole and triazole based hybrid molecules exhibit potent anti-adipogenic and antidyslipidemic activity by activating Wnt3a/β-catenin pathway” (Eur J Med Chem, 2018)
